Test results published in ChEMBL document CHEMBL4808183, “Betulonic Acid Derivatives Interfering with Human Coronavirus 229E Replication via the nsp15 Endoribonuclease” (J Med Chem, 2021).
pEC50: −log10 of the molar value. Calls of active or inactive are those of the source. The calls are words filed in the database; no cut-off is given here.

Tests used:
[1] = test system: Yellow fever virus; experiment: Antiviral activity against Yellow fever virus; format: functional, organism-based
[2] = test system: Punta Toro virus; experiment: Antiviral activity against Punta Toro virus; format: functional, organism-based
[3] = test system: Herpes simplex virus unknown type; experiment: Antiviral activity against Herpes simplex virus; format: functional
[4] = test system: Human adenovirus 2; experiment: Antiviral activity against Adenovirus; format: functional
[5] = Cytotoxicity against mock-infected human embryonic lung fibroblast cells incubated for 5 days by MTS assay; format: cell-based; conditions: time 5 day
Outline: (§1)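 Confluent HEL cell cultures given serial compound dilutions together with HCoV-229E at MOI 100 and held 5 days at 35 °C. Virus-induced CPE was scored by microscopy. MTS reagent was then added and absorbance at 490 nm read 24 h later. EC50 was taken from the MTS or microscopic read-out and CC50 from MTS. SI = CC50/EC50, both by MTS. Mean ± SEM of three independent experiments.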

[6] = test system: Reovirus sp.; experiment: Antiviral activity against Reovirus-1; format: functional, organism-based
[7] = test system: Coxsackievirus B4; experiment: Antiviral activity against Coxsackie B4 virus; format: functional, organism-based
[8] = test system: Human immunodeficiency virus; experiment: Antiviral activity against HIV; format: functional, organism-based
[9] = Antiviral activity against Human coronavirus 229E infected in human embryonic lung fibroblast cells assessed as reduction in virus-induced cytopathic effect incubated for 5 days by microscopy; format: functional, cell-based; conditions: 120 h; outline: as §1
[10] = test system: Sindbis virus; experiment: Antiviral activity against Sindbis virus; format: functional, organism-based
[11] = test system: Vesicular stomatitis virus; experiment: Antiviral activity against Vesicular stomatitis virus; format: functional, organism-based
[12] = test system: Respiratory syncytial virus; experiment: Antiviral activity against Respiratory syncytial virus; format: functional, organism-based
[13] = (§2) Antiviral activity against Human coronavirus 229E infected in human embryonic lung fibroblast cells assessed as reduction in virus-induced cytopathic effect incubated for 5 days by MTS cell viability assay; format: functional, cell-based; conditions: 120 h; outline: as §1
[14] = test system: Vaccinia virus; experiment: Antiviral activity against Vaccinia virus; format: functional, organism-based; conditions: Orthopoxvirus vaccinia
[15] = as §2, with “Selectivity index, ratio of CC50 for cytotoxicity against mock-infected human embryonic lung fibroblast cells incubated for 5 days by MTS assay to EC50 for antiviral” for “Antiviral”; format: toxicity, cell-based; conditions: time 5 day, read-out: Ratio CC50/EC50; outline: as §1
[16] = test system: Influenza A virus; experiment: Antiviral activity against Influenza virus; format: functional
[17] = test system: Human respirovirus 3; experiment: Antiviral activity against Parainfluenza-3 virus; format: functional, organism-based

SMILES	Activity [1]	Activity [2]	Activity [3]	Activity [4]	CC50 at 120 h [5]	Activity [6]	Activity [7]	Activity [8]	pEC50 [9]	Activity [10]	Activity [11]	Activity [12]	pEC50 [13]	Activity [14]	selectivity ratio at 120 h [15]	Activity [16]	Activity [17]
C=C(C)[C@@H]1CC[C@]2(C(=O)O)CC[C@]3(C)[C@H](CC[C@@H]4[C@@]5(C)Cc6nnn(Cc7ccncc7)c6C(C)(C)[C@@H]5CC[C@]43C)[C@@H]12	inactive	inactive	inactive	inactive	17 µM	inactive	inactive	inactive	5.62	inactive	inactive	inactive	5.60	inactive	7	inactive	inactive
C=C(C)[C@@H]1CC[C@]2(C(=O)O)CC[C@]3(C)[C@H](CC[C@@H]4[C@@]5(C)Cc6nnn(Cc7ccc(C(F)(F)F)cc7)c6C(C)(C)[C@@H]5CC[C@]43C)[C@@H]12	inactive	inactive	inactive	inactive	≥ 47 µM	inactive	inactive	inactive	5.44	inactive	inactive	inactive	5.32	inactive	> 10	inactive	inactive
C=C(C)[C@@H]1CC[C@]2(C(=O)O)CC[C@]3(C)[C@H](CC[C@@H]4[C@@]5(C)Cc6nnn(CCCCCCC)c6C(C)(C)[C@@H]5CC[C@]43C)[C@@H]12	inactive	inactive	inactive	inactive	16 µM	inactive	inactive	inactive	5.96	inactive	inactive	inactive	5.70	inactive	8	inactive	inactive
C=C(C)[C@@H]1CC[C@]2(CO)CC[C@]3(C)[C@H](CC[C@@H]4[C@@]5(C)CC[C@H](O)C(C)(C)[C@@H]5CC[C@]43C)[C@@H]12 [BETULIN]	–	–	–	–	7.6 µM	–	–	–	4.96	–	–	–	< 4.00	–	–	–	–
C=C(C)[C@@H]1CC[C@]2(C(=O)O)CC[C@]3(C)[C@H](CC[C@@H]4[C@@]5(C)Cc6nnn(Cc7ccccc7)c6C(C)(C)[C@@H]5CC[C@]43C)[C@@H]12	inactive	inactive	inactive	inactive	12 µM	inactive	inactive	inactive	6.15	inactive	inactive	inactive	6.07	inactive	14	inactive	inactive
C=C(C)[C@@H]1CC[C@]2(C(=O)O)CC[C@]3(C)[C@H](CC[C@@H]4[C@@]5(C)Cc6nnn([C@H](C)c7ccccc7)c6C(C)(C)[C@@H]5CC[C@]43C)[C@@H]12	inactive	inactive	inactive	inactive	> 100 µM	inactive	inactive	inactive	6.17	inactive	inactive	inactive	5.96	inactive	> 91	inactive	inactive
C=C(C)[C@@H]1CC[C@]2(C(=O)O)CC[C@]3(C)[C@H](CC[C@@H]4[C@@]5(C)Cc6nnn(Cc7ccc(F)cc7)c6C(C)(C)[C@@H]5CC[C@]43C)[C@@H]12	inactive	inactive	inactive	inactive	9.3 µM	inactive	inactive	inactive	6.06	inactive	inactive	inactive	5.66	inactive	4	inactive	inactive
C=C(C)[C@@H]1CC[C@]2(C(=O)O)CC[C@]3(C)[C@H](CC[C@@H]4[C@@]5(C)Cc6nnn(CCc7c[nH]c8ccc(OC)cc78)c6C(C)(C)[C@@H]5CC[C@]43C)[C@@H]12	inactive	inactive	inactive	inactive	8.9 µM	inactive	inactive	inactive	6.52	inactive	inactive	inactive	6.06	inactive	10	inactive	inactive
C=C(C)[C@@H]1CC[C@]2(C(=O)O)CC[C@]3(C)[C@H](CC[C@@H]4[C@@]5(C)Cc6nnn(Cc7ccc(N(C)C)cc7)c6C(C)(C)[C@@H]5CC[C@]43C)[C@@H]12	inactive	inactive	inactive	inactive	16 µM	inactive	inactive	inactive	6.29	inactive	inactive	inactive	6.27	inactive	31	inactive	inactive
C=C(C)[C@@H]1CC[C@]2(C(=O)O)CC[C@]3(C)[C@H](CC[C@@H]4[C@@]5(C)Cc6nnn(CC7CCCCC7)c6C(C)(C)[C@@H]5CC[C@]43C)[C@@H]12	inactive	inactive	inactive	inactive	79 µM	inactive	inactive	inactive	4.85	inactive	inactive	inactive	4.89	inactive	–	inactive	inactive
C=C(C)[C@@H]1CC[C@]2(C(=O)O)CC[C@]3(C)[C@H](CC[C@@H]4[C@@]5(C)Cc6nnn(Cc7ccc8c(c7)OCO8)c6C(C)(C)[C@@H]5CC[C@]43C)[C@@H]12	inactive	inactive	inactive	inactive	15 µM	inactive	inactive	inactive	5.82	inactive	inactive	inactive	5.72	inactive	8	inactive	inactive
C=C(C)[C@@H]1CC[C@]2(C(=O)O)CC[C@]3(C)[C@H](CC[C@@H]4[C@@]5(C)Cc6nnn(Cc7cc(OC)cc(OC)c7)c6C(C)(C)[C@@H]5CC[C@]43C)[C@@H]12	inactive	inactive	inactive	inactive	17 µM	inactive	inactive	inactive	5.80	inactive	inactive	inactive	5.62	inactive	7	inactive	inactive
C=C(C)[C@@H]1CC[C@]2(C(=O)O)CC[C@]3(C)[C@H](CC[C@@H]4[C@@]5(C)CCC(=O)C(C)(C)[C@@H]5CC[C@]43C)[C@@H]12 [BETUNOLIC ACID]	–	–	–	–	> 100 µM	–	–	–	< 4.00	–	–	–	< 4.00	–	–	–	–
CC(C)[C@@H]1CC[C@]2(C)CC[C@]3(C)[C@H](CC[C@@H]4[C@@]5(C)Cc6nnn([C@@H](C)c7ccccc7)c6C(C)(C)[C@@H]5CC[C@]43C)[C@@H]12	inactive	inactive	inactive	inactive	–	inactive	inactive	inactive	–	inactive	inactive	inactive	–	inactive	–	inactive	inactive
